From PubChem
Most compounds without a hit are left out; they make up all but 2.6% or so of the library.
NadD inh = inhibitors of S. aureus NadD, primary screen, biochemical, colorimetric, uHTS; Nicotinate-nucleotide adenylyltransferase NadD (Staphylococcus aureus N315); purified NadD enzyme, colorimetric absorbance read-out; inhibition, % at 20 µM; 0.78% of 360,000 active; AID 602399, 2012; in the data active means inhibition above about 26%
core dimer inh = inhibitors of HCV core protein dimerization, primary screen, biochemical, TR-FRET, high-throughput; TR-FRET GST/Flag-core106 dimerization, 1536-well; inhibition, % at 5 µM; 0.33% of 300,000 active; AID 1899, 2009;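 active means inhibition above the mean of all tested compounds plus 3 SD, set per screening campaign, cut at about 45% in these data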
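Assay system: Tagged HCV core106 pair (GST and Flag) | Buffer or medium: KF-containing HEPES buffer, pH 7.45, DTT, CHAPS, BSA | Also added: Eu donor and XL665 acceptor anti-tag antibodies | Dosing: One concentration, 5 µM, in 0.5% DMSO | Timing: 4 h at 22.5 °C | Technique: TR-FRET 671 and 617 nm emission | Repeats: Singlicate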
ABHD5 PLIN5 PPI = ABHD5-PLIN5 interaction inhibitors, primary screen, cell lysate, split luciferase complementation, luminescence | 0.78% of 360,000 active | Split G. princeps luciferase complementation, 4 h | inhibition, % at 4 µM | AID 602281, 2012;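 active means inhibition above the mean inhibition across every tested compound plus 3 SD, cut at about 22% in these data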
Target sequence (Q00G26 whole entry, looked up): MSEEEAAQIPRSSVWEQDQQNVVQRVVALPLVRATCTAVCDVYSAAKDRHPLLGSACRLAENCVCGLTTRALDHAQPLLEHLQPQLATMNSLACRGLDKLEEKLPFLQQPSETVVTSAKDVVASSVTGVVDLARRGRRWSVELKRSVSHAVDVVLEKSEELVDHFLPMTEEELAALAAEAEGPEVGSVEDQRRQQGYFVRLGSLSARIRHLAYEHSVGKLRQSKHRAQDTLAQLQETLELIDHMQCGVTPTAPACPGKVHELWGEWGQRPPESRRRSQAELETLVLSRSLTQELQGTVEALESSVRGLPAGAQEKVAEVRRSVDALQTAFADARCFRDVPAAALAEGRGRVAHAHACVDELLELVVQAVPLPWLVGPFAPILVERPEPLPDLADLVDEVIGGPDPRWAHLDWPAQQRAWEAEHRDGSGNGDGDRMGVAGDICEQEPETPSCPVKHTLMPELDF
Target sequence (Q8WTS1 whole entry, looked up): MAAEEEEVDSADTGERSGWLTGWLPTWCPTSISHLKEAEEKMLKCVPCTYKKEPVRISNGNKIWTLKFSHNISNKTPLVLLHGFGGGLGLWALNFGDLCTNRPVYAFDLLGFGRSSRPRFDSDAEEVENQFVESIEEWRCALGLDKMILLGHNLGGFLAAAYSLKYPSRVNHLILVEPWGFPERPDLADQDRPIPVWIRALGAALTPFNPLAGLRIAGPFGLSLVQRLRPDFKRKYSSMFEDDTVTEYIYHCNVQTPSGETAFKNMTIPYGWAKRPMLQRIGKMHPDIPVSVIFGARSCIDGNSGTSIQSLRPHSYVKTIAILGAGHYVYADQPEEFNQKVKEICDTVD
rCAG binder = binders of r(CAG) RNA repeats, primary screen, biochemical, fluorescence; AID 651821, 2012; 1.3% of 370,000 active; inhibition, % at 3 µM; r(CAG) RNA repeat, TO-PRO-1 dye displacement fluorescence;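 active means inhibition above the plate cutoff, the mean of all test compounds on that plate plus 3 SD, cut at about 35% in these data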;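 further: higher means more dye released from RNA so lower well fluorescence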
Large screens that a line does not name were inactive.

C#CCN1CC(COc2ccccc2)Oc2cccc(Oc3ccc(SC)c(C)c3)c2S1(=O)=O (centres undefined)	none (no result: NadD inh, core dimer inh, ABHD5 PLIN5 PPI)
O=c1ccoc2ccccc12	none (no result: core dimer inh)
Cc1ccc(Cc2c(-c3cccc(Cl)c3)nc3ccc(Br)cn23)cc1	rCAG binder 44 (no result: core dimer inh)
O=C(Oc1ccc2c(c1)OCO2)c1cc2c(s1)CCC2	core dimer inh 87
Cc1cnc(NC(=O)c2ccc(-c3ccc([N+](=O)[O-])cc3)o2)s1	none (no result: core dimer inh)
CC(C)C[C@H]1CN([C@@H](Cc2ccccc2)CN2CCC[C@@H]2CN2C(=O)C(=O)NC[C@@H]2Cc2ccc(O)cc2)C(=O)C(=O)N1CC1CCCCCC1	none (no result: core dimer inh)
CC1=Nc2ccccc2/C1=C\c1sc(Nc2ccc(C)cc2)nc1O	none
CC(C)Cn1c(N)c(C(=O)COC(=O)C2Cc3ccccc3CN2S(C)(=O)=O)c(=O)n(C)c1=O (centres undefined)	none (no result: core dimer inh)
CCCCCCNC(=O)c1cc(-c2ccco2)nc2ccccc12	core dimer inh 64
COc1ccc(S[C@]2(C(=O)N3CCOCC3)CC(=O)N(C(=O)Nc3ccc(C)c(Cl)c3)[C@@H]2c2ccc(OC)cc2)cc1	none (no result: NadD inh, core dimer inh, ABHD5 PLIN5 PPI)
Oc1cccc2cc3cccc(O)c3c(O)c12	NadD inh 70.0 (no result: rCAG binder)
CC(C)C[C@H]1CNC(=S)N1C[C@H]1CCCN1C[C@H](Cc1ccc(O)cc1)N1C[C@H](CC(C)C)N(CCc2ccccc2)C1=S	ABHD5 PLIN5 PPI 23 (no result: core dimer inh)
COc1ccc(OC)c(-c2nnc3n2N=C(c2ccc(OC)c(OCC4CC4)c2)CS3)c1	ABHD5 PLIN5 PPI 23 (no result: core dimer inh, rCAG binder)
CCCCCCc1c(C)c2ccc(OCC(=O)N3CCC[C@H]3C(=O)O)c(C)c2oc1=O	rCAG binder 41
O=S1(=O)c2ccccc2N=NN1Cc1ccc(Cl)cc1	core dimer inh 47
CC1CCN(C2=NN3C(=N)/C(=C\c4ccc(OC(=O)c5ccco5)cc4)C(=O)N=C3S2)CC1	NadD inh 37.5
CC(C)C[C@@H]1COc2cccc(N3CCSCC3)c2S(=O)(=O)N1	none (no result: core dimer inh)
COc1ccccc1-c1cc(-c2ccccc2)nc(SC(C(N)=O)c2ccccc2)c1C#N (centres undefined)	NadD inh 36
Oc1ccccc1-c1nc(NCCN2CCOCC2)c2ccccc2n1	ABHD5 PLIN5 PPI 22
CC(/C=N/NC(=O)c1cc(-c2ccc(Cl)cc2)nc2ccccc12)=C\c1ccco1	core dimer inh 88
CCOc1ccccc1C(=O)NC(C(=O)OCn1nnc2ccccc2c1=O)C(C)C (centres undefined)	none (no result: core dimer inh)
Cc1cc(C(=O)COC(=O)c2ccc3c(c2)NC(=O)CS3)c(C)n1CCc1ccc(Cl)cc1	core dimer inh 48
Cc1ccc2cc(C(c3nnnn3C3CCCC3)N(Cc3ccco3)Cc3cccs3)c(=O)[nH]c2c1 (centres undefined)	NadD inh 39
Nc1[nH]c(C(=O)c2ccccc2)c(-c2cccc3ccccc23)c1C(=O)c1cccs1	none (no result: NadD inh, core dimer inh, ABHD5 PLIN5 PPI)
COC(=O)c1cccc(-n2c(C)cc(O)cc2=O)c1	none (no result: NadD inh, core dimer inh, ABHD5 PLIN5 PPI)
COC(=O)[C@H](CC(C)C)N(CCCc1cn(Cc2ccc(C)cc2)nn1)S(=O)(=O)c1ccccc1Br	none (no result: NadD inh, core dimer inh, ABHD5 PLIN5 PPI)
CCOc1ccc(-c2cc3nc(C4CCN(C(=O)OC(C)(C)C)CC4)c(C(=O)O)cn3n2)cc1	rCAG binder 69.6
Cc1ccc(/C=C2\Oc3c(ccc(O)c3CN3CCN(CCO)CC3)C2=O)cc1	ABHD5 PLIN5 PPI 23
CCOC(=O)[C@]12CCCC=C1N(Cc1ccc3c(c1)OCO3)C(=O)[C@H](CC(=O)NCCCCc1ccccc1)C2	none (no result: core dimer inh)
Cc1ccc(NC(=O)CNC(=O)C23CC4CC(CC(C4)C2)C3)nc1	none (no result: core dimer inh)
Cc1cc(NS(=O)(=O)c2ccc(NC(=O)c3ccccc3C)cc2)no1	none
O=C1C2C3CCCC3=C3CCCC3C2C(=O)N1c1ccc(Cl)cc1 (centres undefined)	core dimer inh 52
NC(c1ccccc1)c1cccs1 (centres undefined)	none (no result: core dimer inh)
CC(C)c1ccc(C(=O)N2CCCC(c3cc(C(=O)Nc4ccccc4Cl)no3)C2)cc1 (centres undefined)	none (no result: core dimer inh)
O=C(Cn1ncn2c(cc3ccccc32)c1=O)NCc1ccco1	ABHD5 PLIN5 PPI 29
Cc1ccccc1CN1C(=O)c2ccccc2C1c1nnnn1-c1ccc2c(c1)OCCO2 (centres undefined)	none (no result: core dimer inh)
COc1ccccc1-n1c(SCC(=O)NCc2ccc3c(c2)OCO3)nc2cc([N+](=O)[O-])ccc21	ABHD5 PLIN5 PPI 23
COc1ccccc1N=C1SC(C(=O)Nc2cccc(Cl)c2Cl)C(N)=C1C(N)=O (centres undefined)	none
COc1cc(CCN=Cc2cccc(OC)c2O)c([N+](=O)[O-])cc1OC	none (no result: NadD inh, core dimer inh, ABHD5 PLIN5 PPI)
O=C(N/N=C/c1cc(Cl)ccc1O)c1ccc(Br)cc1	none
CCOC(=O)c1ccc(NC(=O)C2COc3ccccc3O2)cc1 (centres undefined)	none
Cc1ccc(N=Nc2ccc(O)c(/C=N\NC(=O)c3ccc(N)cc3)c2)cc1C	NadD inh 48
COc1ccc(-c2cc(C(=O)N/N=C/c3ccc(OC)c(COCC(F)(F)C(F)F)c3)c3ccccc3n2)c(OC)c1	core dimer inh 58
COc1cccc(-n2nnnc2SCC(=O)Nc2ccccc2OC)c1	none
CNCc1ccccc1Sc1ccc(O)c(O)c1	ABHD5 PLIN5 PPI 23
COc1ccc(OC)c(-c2csc(NC(=O)COC(=O)c3ccc(NC(=O)CC#N)cc3)n2)c1	NadD inh 48.0 (no result: core dimer inh, rCAG binder)
C[C@H](O)[C@@H]1C(=O)N2CCc3c([nH]c4c(-c5ccc6c(c5)OCO6)cccc34)[C@@H]2C[C@@H]1N(C)C(=O)NC1CCCCC1	none (no result: NadD inh, core dimer inh, ABHD5 PLIN5 PPI)
COc1ccc(Cc2c(-c3ccc(OC)c(OC)c3)nc3ccc(C)cn23)c(C)c1	none (no result: core dimer inh)
C=CCn1c(O)c(N=NC(=S)Nc2ccccc2F)c2cc(S(=O)(=O)N3CCOCC3)ccc21	NadD inh 38
C#CCOCCOCCOCCNc1nc(N2CCN(C(=O)CCCCCCCCCCNC(=O)Cn3cc(C[C@@H](C)O)nn3)CC2)nc(N2CCN(C(=O)CCCCCCCCCCNC(=O)[C@@H]([C@H](C)CC)n3cc(CCCCCN)nn3)CC2)n1	NadD inh 34, ABHD5 PLIN5 PPI 55 (no result: rCAG binder)
O=C(NNC(=O)c1cc2cc3ccccc3nc2s1)c1cccc(Cl)c1	core dimer inh 58
COCC(C)n1c(C)cc(C(=O)CN2c3cccc4cccc(c34)S2(=O)=O)c1C (centres undefined)	none (no result: core dimer inh)
c1csc(C2Nc3cccc4cccc(c34)N2)c1	NadD inh 31
COC(=O)[C@]12CCCCC=C1N(CCc1ccc(OC)c(OC)c1)C(=O)[C@H](CC(=O)NCc1cccs1)C2	none (no result: NadD inh, core dimer inh)
CN(C)c1ccc(/C=C/C=C2/SC(=S)N(c3ccccc3)C2=O)cc1	NadD inh 43
O=C(Nc1nccs1)c1cc(-c2ccncc2)nc2ccccc12	core dimer inh 56
O=C(CN1C(=O)c2cccc3cccc1c23)Nc1ccccc1C(=O)NCc1ccco1	ABHD5 PLIN5 PPI 23
